These results are taken from the RNAGym collection of RNA variant scans (doi:10.1126/science.aae0568).

Variants at the floor of the assay were thinned out.

To fix the notation:
B1: tRNA (parent)
chain: GUUCCGUUGGCGUAAUGGUAACGCGUCUCCCUCCUAAGGAGAAGACUGCGGGUUCGAGUCCCGUACGGAACG

Variants of B1 are the subject of this data set. Put plainly: yeast fitness relative to wild type (ratio to wild type); higher = fitter; tRNA-Arg(CCU), competitive growth, 37 C, YPD. The method in brief:
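The tRNA-Arg(CCU) gene variants were made by chemical synthesis with a 3% per-site mutation rate at 69 sites and inserted at the native genomic locus of Saccharomyces cerevisiae. After pooling, the strains were competed in YPD at 37°C for 24 hours in six parallel replicates. Gene amplicons from the start population and each end population were read by 100-nucleotide paired-end sequencing, and Darwinian fitness relative to wild type was taken from genotype frequency changes. Genotypes needed ≥ 100 starting reads, and estimates < 0.5 were set to 0.5.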
With A14C C22A C55G, the yeast fitness was ≤ 0.5. For the variant G17A G25C, the yeast fitness was 0.705. In the case of A36G G38C, the yeast fitness amounted to 0.719. For G10C A36G, the yeast fitness is 0.663.

In the case of C5A G12A G50C, the yeast fitness is ≤ 0.5.

Turning to A20C C22U, the yeast fitness was 0.729.

Regarding G9A C31G C49G G51C, the yeast fitness was ≤ 0.5.

On to C29G G56A A69U, for which the yeast fitness was ≤ 0.5. Turning to C4U U7C, the yeast fitness was determined as 1.08. On to U8C A42G C61U, for which the yeast fitness is 0.526.

Take G12A C66U: the yeast fitness was 0.834. Turning to U47C U53A, the yeast fitness was 0.604. For the variant A37G G63A, the yeast fitness was found to be 0.62.

For G10A U35G A37U U47C G56C U64C A69C, the yeast fitness was ≤ 0.5. The result for C4A G9A C24U C30U A36G A57G G58A G63A C66U reads ≤ 0.5; that for A20C C24A A36C G48C, ≤ 0.5; that for A21G A36U A45U C49U U64A A70U, ≤ 0.5. Turning to A43G C46U A70G, the yeast fitness came out at 1.04.

Regarding G9A C11U A42U U47C G51A A70C, the yeast fitness is ≤ 0.5. As to A15C A37C C60U G67A, the yeast fitness is ≤ 0.5. With C4U G17C, the yeast fitness turned out to be 0.709. Turning to C24U G44A C55G G56A A57U, the yeast fitness was 0.79. Take G9A A40G C60U: the yeast fitness was ≤ 0.5. To G6U U32C belongs 0.766; to G6A U13G U35C A57C, ≤ 0.5; to C27G G56A, 0.614. A14G A69C: the yeast fitness was determined as 0.729. For the variant C4G U7G G10C G38C C49G A69C, the yeast fitness was ≤ 0.5.

As to C5G U26C A45C G63A, the yeast fitness is ≤ 0.5. The result for U7A G18A A36C U47A G68A reads 0.508; that for A45C G58C A69C, 0.651. For C27A A37C, the yeast fitness was 0.597. For C34A A37U, the yeast fitness was determined as 0.741.

Turning to C5A C34U A36C A40C, the yeast fitness was ≤ 0.5. Turning to U13G G58C, the yeast fitness is 0.969. For C30G C31U U59A, the yeast fitness worked out at 0.563. Consider G9C C24U C34A G44C C46U G48A A69G, for which the yeast fitness was ≤ 0.5. As to U26C A37U A57G, the yeast fitness was determined as 0.658. Consider U7G G38C, for which the yeast fitness was 0.591. In the case of C5U G44A G68A, the yeast fitness turned out to be 0.522.

With U8C C31A A42G A57U U59A, the yeast fitness was ≤ 0.5.

Take C5A C30A C31G A37U C55U A57C C61A: the yeast fitness was found to be 0.55.

Regarding C27U C30G A40C G44A G52A A70U, the yeast fitness was ≤ 0.5.

G10A C33U A45U G48C U64A A70U: the yeast fitness was ≤ 0.5. For the variant C27G G48C G56C, the yeast fitness is ≤ 0.5. In the case of G25C A40C, the yeast fitness turned out to be 0.848. As to C4G A21G A43C C46A A57C C62G C66U, the yeast fitness is ≤ 0.5. To U7G A42C G44C G67C belongs ≤ 0.5. A20G C22A G23C: the yeast fitness was ≤ 0.5. As to C5U C34A U64G, the yeast fitness is ≤ 0.5. With U3A A14U, the yeast fitness was found to be 0.731. On to C5U A20C C22U A36G G52C, for which the yeast fitness is ≤ 0.5.

In the case of C5G C34U C55G A70G, the yeast fitness was ≤ 0.5. For the variant C33G G52A A65C, the yeast fitness was ≤ 0.5. For C4A G52C C62U, the yeast fitness is ≤ 0.5.

Regarding C4A G23A C30U C31G A40C, the yeast fitness is ≤ 0.5.

As for C5U C34A A36G G63A, the yeast fitness was ≤ 0.5. Turning to C4A A57G, the yeast fitness is 0.841. For the variant C22G U32C U54A G68A, the yeast fitness is ≤ 0.5.

Regarding A40U A42C C55U, the yeast fitness was ≤ 0.5. C5G A21C C33G: the yeast fitness was ≤ 0.5. As for C27G A43U A57G, the yeast fitness is ≤ 0.5. Consider C29U A36G, for which the yeast fitness was found to be 0.842. For the variant C5U U13G A57C, the yeast fitness turned out to be 0.755. In the case of C4G A21C C49A A65G, the yeast fitness is ≤ 0.5. Regarding U2C C29U A37G A57G, the yeast fitness was ≤ 0.5. With C31G C33U A42G U64C A65G, the yeast fitness was ≤ 0.5. Turning to U8A U35A A36G A57C, the yeast fitness was ≤ 0.5. The result for A45C G63C U64C reads ≤ 0.5; that for C33G G41C A43C C61U C66U, ≤ 0.5; that for C24G C46G C66U, ≤ 0.5. For A14G G48C U64C, the yeast fitness is 0.715. Take A15C A20C G41C: the yeast fitness is ≤ 0.5. To A40G C61U U64G A69U belongs ≤ 0.5; to C11A A21U C30A A45U C49U C55U, ≤ 0.5. For U3G C27U U35G A42U, the yeast fitness is ≤ 0.5. For U16A A36C A37G G56C, the yeast fitness was ≤ 0.5. In the case of C61A C66U, the yeast fitness was 0.691. For the variant C5A A15U U47C, the yeast fitness is ≤ 0.5. With A14G C30G A36C A69U, the yeast fitness was ≤ 0.5. U7G C46U A70G: the yeast fitness is 0.752. In the case of U2G U26A G52A, the yeast fitness is ≤ 0.5. Take G9C A14U U28C U35G: the yeast fitness was 0.623. The result for U8A G38A U54A reads ≤ 0.5; that for U13C G25C A40C, 0.667; that for G10A A69C, 0.858. To U8C G25A belongs 0.931. As for U16A C33G C66G, the yeast fitness was ≤ 0.5. On to U8C G17A G41C A65C, for which the yeast fitness was ≤ 0.5. Consider A36G C49U C61U, for which the yeast fitness stood at 0.654. With U35C U59A, the yeast fitness stood at 0.878. Regarding U16A G25A U32C, the yeast fitness came out at 0.889. Turning to U2G A21G U47C A69C, the yeast fitness was ≤ 0.5.

As to G9A A15C G56A C61U, the yeast fitness was ≤ 0.5. For C24A C27G, the yeast fitness was determined as 0.571. For G12A A40G C46A C61U, the yeast fitness is ≤ 0.5. On to U7G A15C A45C, for which the yeast fitness was found to be 0.565. For the variant G10A G18A C27G A37G G38A A57U, the yeast fitness is ≤ 0.5. Consider A20U C27G, for which the yeast fitness was 0.642.

G10A G51A: the yeast fitness is 0.691.

In the case of G50U A65G A70C, the yeast fitness worked out at 0.59. Regarding G12A C24G U26G A40U, the yeast fitness is ≤ 0.5. For C5G G48C C49U U54G C66A, the yeast fitness stood at 0.682. Turning to U28C G67A, the yeast fitness amounted to 0.652.

In the case of G10A G17A A36G A40C A57C C62A, the yeast fitness was ≤ 0.5. Take A14G A21G C27U A45C G48C: the yeast fitness was ≤ 0.5. Consider G18A A20G U54A A70G, for which the yeast fitness was ≤ 0.5. As for U26C A42C A70C, the yeast fitness was 0.757. U2A C5G C11G U19C A20G: the yeast fitness was ≤ 0.5. To A14U U32G G52A G63C belongs ≤ 0.5. Take C4U G10C C31G G50C C66U: the yeast fitness was ≤ 0.5. The result for G6C U7C C31A reads ≤ 0.5; that for G12A C29U U64A, ≤ 0.5; that for G44A A70U, 1.03. For C49U C62U A69U, the yeast fitness was found to be 0.948.

Turning to G6A A42C C62A, the yeast fitness is 0.97. For C11U C34A A36C, the yeast fitness was ≤ 0.5. As for U2C U8A A36U, the yeast fitness is ≤ 0.5. U3A C4U G25C G48A: the yeast fitness was ≤ 0.5. Regarding C5U C33A A36C A37C A43G A69U, the yeast fitness was ≤ 0.5. The result for U7A C11A C30A reads ≤ 0.5; that for U13C A21G U35A C55U A65G, ≤ 0.5. As for U7G G10C A43U C55U, the yeast fitness was ≤ 0.5. A20C C24G G39C G68C: the yeast fitness was ≤ 0.5. Consider A42U A65G A69C, for which the yeast fitness worked out at 0.595. Consider A20C C62U, for which the yeast fitness came out at 0.923.

Regarding C4G G18C C33G G41A, the yeast fitness is ≤ 0.5. For G56A C60U, the yeast fitness worked out at 0.845. With G39A U54A, the yeast fitness came to 0.61. With U3A U35A C60G, the yeast fitness worked out at 0.593. In the case of C4A A20G A42C C46G C49U A69C, the yeast fitness was ≤ 0.5. For A21G C33G G67A, the yeast fitness is ≤ 0.5.

U7G U59C A69U: the yeast fitness amounted to 0.717. Consider G18C C27G U28C U47C U59A A65G, for which the yeast fitness stood at 0.61. To C4G G10C C11G A37U A43G belongs ≤ 0.5; to G18A C33U U53A C55A, 0.523.

Turning to A14U A40U A69U, the yeast fitness was determined as 0.592. As to C24G C29G C46G G67C, the yeast fitness is ≤ 0.5.

Consider G17A C34A C66A, for which the yeast fitness is ≤ 0.5. As for C4A G23A C24G, the yeast fitness was ≤ 0.5. Turning to U26C G44C, the yeast fitness was found to be 0.77.

On to C4G G12A, for which the yeast fitness is 0.781. Regarding U8G A36C U53C A69G, the yeast fitness was ≤ 0.5.

For the variant U16A G18A C31G, the yeast fitness was found to be 0.527. The result for U8C A37C C49G reads ≤ 0.5.

With A20U A57G, the yeast fitness was 0.752. To C4G U16C C31U A70C belongs ≤ 0.5. For U3C A15C C34G U47A C55U G68U, the yeast fitness is ≤ 0.5.

As for C27A U47C, the yeast fitness stood at 0.975. Consider A15G C27A C49U C55G, for which the yeast fitness is ≤ 0.5. On to A45U C46U A57U, for which the yeast fitness turned out to be 0.539. For the variant A57G C60U A70U, the yeast fitness is ≤ 0.5. Regarding C29U A40U G56C A69C, the yeast fitness was 0.519. Regarding C11G G50A C66G, the yeast fitness is ≤ 0.5. With C4U A15C C30G, the yeast fitness was ≤ 0.5. Consider U7G C27G U32C A36G, for which the yeast fitness was ≤ 0.5. As for C11U A14C A15G U26A C34A C46G, the yeast fitness was found to be 0.637. For C4G G18C C46G, the yeast fitness is ≤ 0.5.

For the variant U3A A20G G56A, the yeast fitness is 0.707.

C5G G41C U47A: the yeast fitness was 0.526.

Regarding U2A U3G U32A C60A, the yeast fitness was ≤ 0.5. For the variant C30U G44C A65U, the yeast fitness is ≤ 0.5.

Take C33A C49G G67C: the yeast fitness turned out to be 0.548.

As for G23A C30U U54C, the yeast fitness is 0.528. Turning to U26A A40C G41A G58A, the yeast fitness amounted to 0.655. For C5U A14U C30U G39C C60A A70C, the yeast fitness is ≤ 0.5. To G50C U54C C62G belongs 0.622.
